# Measurements taken from ChEMBL document CHEMBL4699498 (J Med Chem, 2020).
# Calls of active or inactive are those of the source. The rule behind the calls is not given here.
# What was measured:
# [1] = target: T1, Protein cereblon/Poly [ADP-ribose] polymerase 1 (Homo sapiens, UniProt P09874+Q96SW2); experiment: Protac activity at CRBN/PARP1 in human MDA-MB-436 cells assessed as induction of PARP1 degradation by measuring PARP1 level at 100 nM pretreated for 2 hrs followed by compound washout and measured after 24 hrs by Western blot analysis; type: cell-based
# Procedure, shortened: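 MDA-MB-436 cells pretreated 2 h at 100 nM, compound washed out, cells harvested at various times up to 24 h afterwards; PARP1 versus vehicle-treated cells by western blot, β-tubulin loading control.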
# Target sequence in this assay (P09874 2-1014 limits assumed): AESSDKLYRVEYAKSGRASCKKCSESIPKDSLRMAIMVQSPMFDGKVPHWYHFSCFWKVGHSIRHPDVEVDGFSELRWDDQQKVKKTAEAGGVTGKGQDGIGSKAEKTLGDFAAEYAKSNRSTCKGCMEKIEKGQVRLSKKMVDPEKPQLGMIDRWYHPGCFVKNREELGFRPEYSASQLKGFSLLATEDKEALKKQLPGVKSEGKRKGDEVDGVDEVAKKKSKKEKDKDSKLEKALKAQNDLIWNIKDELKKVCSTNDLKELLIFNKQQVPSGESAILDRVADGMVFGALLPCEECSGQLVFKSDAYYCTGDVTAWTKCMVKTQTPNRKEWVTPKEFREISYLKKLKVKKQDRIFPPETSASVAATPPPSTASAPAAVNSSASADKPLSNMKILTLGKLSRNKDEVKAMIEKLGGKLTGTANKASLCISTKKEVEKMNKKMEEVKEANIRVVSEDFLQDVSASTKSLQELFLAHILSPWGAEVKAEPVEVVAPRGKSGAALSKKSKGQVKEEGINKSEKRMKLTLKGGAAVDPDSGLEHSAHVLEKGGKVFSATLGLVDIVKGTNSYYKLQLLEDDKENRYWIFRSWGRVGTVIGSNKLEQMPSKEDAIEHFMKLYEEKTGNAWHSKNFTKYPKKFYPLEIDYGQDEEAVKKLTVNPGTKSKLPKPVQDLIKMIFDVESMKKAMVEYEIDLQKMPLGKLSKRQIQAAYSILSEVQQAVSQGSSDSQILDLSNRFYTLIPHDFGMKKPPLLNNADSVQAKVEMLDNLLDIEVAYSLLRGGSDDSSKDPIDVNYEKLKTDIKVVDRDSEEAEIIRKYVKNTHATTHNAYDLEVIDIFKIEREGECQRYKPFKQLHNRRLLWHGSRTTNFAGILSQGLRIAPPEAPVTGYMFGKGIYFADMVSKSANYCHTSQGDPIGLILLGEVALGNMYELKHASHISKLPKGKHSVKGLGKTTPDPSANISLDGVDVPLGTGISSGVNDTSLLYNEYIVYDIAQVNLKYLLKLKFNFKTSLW
# Target sequence in this assay (Q96SW2 whole entry partner): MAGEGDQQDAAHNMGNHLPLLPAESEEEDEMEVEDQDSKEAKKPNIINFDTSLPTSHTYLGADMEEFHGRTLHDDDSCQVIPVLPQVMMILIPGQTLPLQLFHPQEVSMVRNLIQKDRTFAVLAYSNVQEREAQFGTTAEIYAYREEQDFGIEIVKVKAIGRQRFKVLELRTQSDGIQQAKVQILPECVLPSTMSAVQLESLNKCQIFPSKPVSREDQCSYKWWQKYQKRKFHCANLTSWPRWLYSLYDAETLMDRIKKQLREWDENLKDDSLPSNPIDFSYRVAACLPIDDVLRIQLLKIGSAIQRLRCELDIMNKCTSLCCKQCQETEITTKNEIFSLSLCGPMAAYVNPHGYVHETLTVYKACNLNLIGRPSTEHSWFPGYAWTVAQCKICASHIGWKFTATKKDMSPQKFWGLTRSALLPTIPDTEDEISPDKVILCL
# [2] = test system: PC-3; experiment: Antiproliferation activity against human PC-3 assessed as cell growth inhibition incubated for 7 days by CCK-8 assay; type: functional, cell-based; settings: time 7.0 day
# Procedure, shortened: (§1)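 Cells were sub-cultured at least twice and seeded for 24 h before dosing. Compounds came from 10 mM DMSO stocks, given as 10 points of 3-fold serial dilution starting at 10-20 μM. Incubation was about 7 days (Capan-1 13 days) at 37 °C, 5% CO2. Read-out was CCK-8 absorbance at 450 nm, as % growth versus DMSO wells (duplicate wells). IC50 was fitted by nonlinear regression; three independent experiments.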
# [3] = test system: HEK293; experiment: Cytotoxicity against human HEK293 cells assessed as cell viability incubated for 120 hrs by CCK-8 assay; type: cell-based; settings: hek293, 120 h
# [4] = target: T1, Protein cereblon/Poly [ADP-ribose] polymerase 1; experiment: Protac activity at CRBN/PARP1 in human SW-620 cells assessed as induction of PARP1 degradation at 30 nM incubated for 24 hrs in presence of 0.1 to 1 uM PARP1 inhibitor olaparib by Western blot analysis; type: cell-based
# Target sequence in this assay (P09874 2-1014 limits assumed): as the sequence (P09874 2-1014 limits assumed) above
# Target sequence in this assay (Q96SW2 whole entry partner): as the sequence (Q96SW2 whole entry partner) above
# [5] = test system: CAPAN-1; experiment: Potentiation of cisplatin induced antitumor activity against CAPAN-1 cells xenografted in Balb/c mouse administered intraperitoneally once daily for 5 days; type: functional; settings: dose mg/kg 25-50, time 5.0 day
# Procedure, shortened: (§2)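 Male BALB/c nude mice carried Capan-1 xenografts (5×10^6 cells s.c.), randomized at ~150 mm³ (6 per group). Treatment was 25 or 50 mg/kg intraperitoneally or 100 mg/kg by oral gavage, once daily on days 0-4. Cisplatin 6 mg/kg in saline was given intraperitoneally on day 2, 45 min after the partner drug. Tumor volume and body weight were measured 2-3 times weekly.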
# [6] = Acute toxicity in Balb/c mouse xenografted with SW-620 cells assessed as lethality at 5 to 10 mg/kg, ip qd administered for 5 days in presence of TMZ; type: organism-based; settings: in vivo, 120 h, dose 5-10 mg/kg, time 5 day
# Procedure, shortened: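 In male BALB/c nude mice (5–6 weeks), s.c. SW620 xenografts (6×10^6 cells, right armpit) were grown to about 150 mm³, then randomised, 6 per group. The agent was given once daily for 5 days, orally or i.p., in 5% DMSO/20% PEG400/10% Cremophor EL/65% saline. TMZ 50 mg/kg was given orally once daily for 5 days from day 0, 45 min after the agent. Body weight was measured 2–3 times weekly.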
# [7] = test system: CAPAN-1; experiment: Potentiation of cisplatin induced antitumor activity against CAPAN-1 cells xenografted in Balb/c mouse at 50 mg/kg, ip qd administered for 5 days measured on day 16; type: functional, organism-based; settings: time 16.0 day; procedure, shortened: as §2
# [8] = test system: MDA-MB-231; experiment: Antiproliferation activity against human MDA-MB-231 assessed as cell growth inhibition incubated for 7 days by CCK-8 assay; type: functional, cell-based; settings: time 7.0 day; procedure, shortened: as §1
# [9] = test system: MDA-MB-468; experiment: Antiproliferation activity against human MDA-MB-468 assessed as cell growth inhibition incubated for 7 days by CCK-8 assay; type: functional, cell-based; settings: time 7.0 day; procedure, shortened: as §1
# [10] = test system: L02; experiment: Cytotoxicity against human L02 cells assessed as reduction in cell viability incubated for 120 hrs by CCK-8 assay; type: cell-based; settings: l02, 120 h
# [11] = test system: CAPAN-1; experiment: Antiproliferative activity against human CAPAN-1 cells assessed as cell growth inhibition incubated for 13 days by CCK-8 assay; type: functional, cell-based; settings: CAPAN-1, 312 h; procedure, shortened: as §1
# [12] = Tmax in ICR mouse at 25 mg/kg, ip by LC-tandem mass spectrometry analysis; type: ADME, organism-based; settings: in vivo
# Procedure, shortened: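 Female ICR mice (20-23 g, 6-7 weeks, n = 3) given a single 25 mg/kg ip dose in 5% DMSO/15% Solutol HS15/80% D5W; plasma at 0.5, 1, 2, 4, 6, 8 and 24 h, protein precipitated with methanol, drug quantified by LC-MS/MS against a standard curve.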
# [13] = test system: SW-620; experiment: Potentiation of MMS induced cytotoxicity against human SW-620 cells preincubated for 1 hr followed by addition of MMS measured after 5 days by CCK-8 assay; type: functional, cell-based; settings: dose nM 3-300, time 1.0 hrs
# Procedure, shortened: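 SW620 cells (1000/well) were attached for 24 h, then preincubated 1 h with DMSO or a single compound concentration (3, 10, 100 or 300 nM). MMS was then added at 0-15 μg/mL (final concentration not stated). Incubation ran 5 days, followed by CCK-8 read at 450 nm. Growth was expressed as % of DMSO-only wells, mean of three wells.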
# [14] = Acute toxicity in Balb/c mouse xenografted with CAPAN-1 cells assessed as mean weight loss at 25 mg/kg, ip qd administered for 5 days in presence of cisplatin measured on day 10 relative to control; type: organism-based; settings: in vivo, 120 h, time 5 day; procedure, shortened: as §2
# [15] = test system: SW-620; experiment: Potentiation of TMZ induced antitumor activity against SW-620 cells xenografted in Balb/c mouse assessed as tumor growth suppression at 10 mg/kg, po qd administered for 5 days; type: functional, organism-based; settings: time 5.0 day
# Procedure, shortened: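 Male BALB/c nude mice carried SW620 xenografts (6×10^6 cells s.c.), randomized at ~150 mm³ (6 per group). TMZ 50 mg/kg was given orally once daily on days 0-4, 45 min after the partner drug. Partners were 5 or 10 mg/kg intraperitoneally or 10 mg/kg by oral gavage, daily for 5 days. Vehicle was 5% DMSO/20% PEG400/10% Cremophor EL/65% saline. Tumor volume and body weight were recorded 2-3 times weekly.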
# [16] = target: T1, Protein cereblon/Poly [ADP-ribose] polymerase 1; experiment: Protac activity at CRBN/PARP1 in human MDA-MB-231 cells assessed as induction of PARP1 degradation measured after 24 hrs by Western blot analysis; type: cell-based
# Procedure, shortened: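 Concentration-response over a wide range, 24 h exposure; PARP1 quantified by western blot and normalized to β-tubulin density; DC50 derived from two biologically independent experiments.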
# Target sequence in this assay (P09874 whole entry): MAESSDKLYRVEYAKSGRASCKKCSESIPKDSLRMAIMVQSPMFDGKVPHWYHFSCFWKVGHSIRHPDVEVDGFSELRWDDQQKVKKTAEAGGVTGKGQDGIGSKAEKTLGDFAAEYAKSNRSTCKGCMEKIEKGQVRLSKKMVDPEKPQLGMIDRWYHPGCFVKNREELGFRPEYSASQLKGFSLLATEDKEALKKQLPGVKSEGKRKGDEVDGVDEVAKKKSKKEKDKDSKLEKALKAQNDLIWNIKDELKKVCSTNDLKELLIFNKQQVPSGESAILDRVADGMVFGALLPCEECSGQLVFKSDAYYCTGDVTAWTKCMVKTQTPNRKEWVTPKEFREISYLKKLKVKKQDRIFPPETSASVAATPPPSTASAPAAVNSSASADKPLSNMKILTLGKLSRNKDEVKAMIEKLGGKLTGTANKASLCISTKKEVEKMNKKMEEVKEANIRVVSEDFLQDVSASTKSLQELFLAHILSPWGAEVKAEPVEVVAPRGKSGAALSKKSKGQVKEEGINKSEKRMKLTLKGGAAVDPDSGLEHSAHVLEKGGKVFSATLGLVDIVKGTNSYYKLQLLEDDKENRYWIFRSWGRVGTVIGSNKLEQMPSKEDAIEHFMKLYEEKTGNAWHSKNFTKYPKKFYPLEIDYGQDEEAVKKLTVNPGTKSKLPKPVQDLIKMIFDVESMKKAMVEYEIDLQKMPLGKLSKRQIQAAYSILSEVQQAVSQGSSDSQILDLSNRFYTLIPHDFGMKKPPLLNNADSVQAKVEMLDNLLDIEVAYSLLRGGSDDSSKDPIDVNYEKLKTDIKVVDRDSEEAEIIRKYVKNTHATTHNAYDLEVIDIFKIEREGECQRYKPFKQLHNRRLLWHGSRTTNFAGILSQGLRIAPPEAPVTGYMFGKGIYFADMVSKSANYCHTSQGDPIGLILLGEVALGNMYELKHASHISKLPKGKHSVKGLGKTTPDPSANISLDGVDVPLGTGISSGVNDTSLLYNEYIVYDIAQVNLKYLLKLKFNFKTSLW
# Target sequence in this assay (Q96SW2 whole entry): as the sequence (Q96SW2 whole entry partner) above
# [17] = target: Poly [ADP-ribose] polymerase 1 (Homo sapiens, UniProt P09874); experiment: Inhibition of recombinant human C-terminal His-tagged PARP1 expressed in Sf9 insect cells preincubated for 20 mins in presence of activated DNA followed by […] addition and further incubated for 2 hrs by chemiluminescence assay
# [18] = Cytotoxicity against […] H9c2 cells assessed as reduction in cell viability incubated for 120 hrs by CCK-8 assay; type: cell-based; settings: h9c2, 120 h
# [19] = Half-life in ICR mouse at 25 mg/kg, ip by LC-tandem mass spectrometry analysis; type: ADME, organism-based; settings: in vivo
# Procedure, shortened: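 Female ICR mice (20-23 g, 6-7 weeks old, n = 3) received a single 25 mg/kg intraperitoneal dose formulated in 5% DMSO/15% Solutol HS15/80% D5W. Plasma was sampled at 0.5, 1, 2, 4, 6, 8 and 24 h and protein-precipitated with methanol. Compound was quantified by LC-MS/MS against a standard curve.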
# [20] = target: T1, Protein cereblon/Poly [ADP-ribose] polymerase 1; experiment: Protac activity at CRBN/PARP1 in human 22Rv1 cells assessed as induction of PARP1 degradation at 30 nM incubated for 1 to 24 hrs by Western blot analysis; type: cell-based; settings: time hrs 1-24
# Target sequence in this assay (P09874 2-1014 limits assumed): as the sequence (P09874 2-1014 limits assumed) above
# Target sequence in this assay (Q96SW2 whole entry partner): as the sequence (Q96SW2 whole entry partner) above
# Chain of Poly [ADP-ribose] polymerase 1 (P09874 whole entry): as the sequence (P09874 whole entry) above
smiles,measurement,setting,value
O=C(CCCCCCCCCCC(=O)N1CCN(C(=O)c2cc(Cc3n[nH]c(=O)c4ccccc34)ccc2F)CC1)NCCNc1cccc2c1C(=O)N(C1CCC(=O)NC1=O)C2=O (stereo not given),Activity,[1],Below limit of detection
same,Activity,[2],Active
same,Activity,[3],Non-Toxic
same,Activity,[4],inactive
same,Activity,[5],Dose-dependent effect
same,Activity,[6],Non-Toxic
same,Activity,[7],Active
same,Activity,[8],Active
same,Activity,[9],Active
same,Activity,[10],Non-Toxic
same,IC50,[11],56 nM
same,Tmax,[12],0.25 h
same,Activity,[13],Dose-dependent effect
same,Activity,[14],9%
same,Activity,[15],Active
same,DC50,[16],0.228 nM
same,IC50,[17],2.3 nM
same,Activity,[18],Non-Toxic
same,half-life,[19],3.08 h
same,Activity,[20],Active
